The text below walks through data of ChEMBL document CHEMBL3588837, “Development and validation of a novel assay to identify radiosensitizers that target nucleophosmin 1” (Bioorg Med Chem, 2015).

Active and inactive are the calls of the source. The rule behind the calls is not given here.

For test [1], the system named is Nucleophosmin (Homo sapiens), P06748 [T199N]. Description: Inhibition of phosphorylated NPM1 recruitment to chromatic in 6 Gy irradiated human A549 cells assessed as band intensity ratio of protein solubility measured as extraction of pT199NPM1 pretreated 30 mins and measured after 90 mins of irradiation at 25 uM by Western blot analysis in presence of high NP-40 lysis buffer relative to DMSO control. Format: cell-based. In outline: (§1)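 A549 cells at 70–80% confluency were exposed to compound for 30 min, given 6 Gy from a Cs137 source at 2 Gy/min, and held 90 min at 37°C. Equal protein was run on 10% SDS-PAGE and immunoblotted for pT199 NPM1 and total NPM1. Band intensity ratio = (compound+6 Gy)/(DMSO+6 Gy).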
Nucleophosmin (Homo sapiens), P06748 [T199N], sequence (P06748 whole entry T199N): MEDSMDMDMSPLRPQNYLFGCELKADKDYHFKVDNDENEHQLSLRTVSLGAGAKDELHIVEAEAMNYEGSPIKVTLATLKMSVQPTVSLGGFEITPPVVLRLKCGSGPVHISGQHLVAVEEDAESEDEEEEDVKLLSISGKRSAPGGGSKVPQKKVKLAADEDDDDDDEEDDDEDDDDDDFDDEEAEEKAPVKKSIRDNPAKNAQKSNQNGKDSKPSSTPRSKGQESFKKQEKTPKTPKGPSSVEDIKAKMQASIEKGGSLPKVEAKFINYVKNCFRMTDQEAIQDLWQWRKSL
On the technique in general: Immunoblotting shows a protein as a band on a membrane.

For test [2] the test system is unchanged. Description: Inhibition of phosphorylated NPM1 recruitment to chromatic in 6 Gy irradiated human A549 cells assessed as band intensity ratio of protein solubility measured as extraction of pT199NPM1 pretreated 30 mins and measured after 90 mins of irradiation at 2.5 uM by Western blot analysis in presence of high NP-40 lysis buffer relative to DMSO control. Type of test: cell-based.

For test [3] the test system is unchanged. The test can be described thus: Inhibition of phosphorylated NPM1 recruitment to chromatic in 6 Gy irradiated human A549 cells assessed as increase in protein solubility as extraction of pT199NPM1 pretreated 30 mins and measured after 90 mins of irradiation by Western blot analysis relative to YTR107 in presence of high NP-40 lysis buffer. Format: cell-based.

The target of test [4] is T1, Nucleophosmin (Homo sapiens, UniProt P06748, T199N). The test can be described thus: Inhibition of phosphorylated NPM1 recruitment to chromatic in 6 Gy irradiated human A549 cells assessed as extraction of pT199NPM1 pretreated 30 mins and measured after 90 mins of irradiation by Western blot analysis in presence of high NP-40 lysis buffer. Format: cell-based.
T1 sequence (P06748 whole entry T199N): as above
The next test concerns NCI-H460. Description: Radiodensitization of 6 Gy irradiated human H460 cells assessed as colony formation pretreated 30 mins followed by irradiated for 90 mins and washed off measured after 10 to 14 days incubation at 5 uM by trypan blue assay. Type of test: functional, cell-based. In outline: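 H460 cells, grown in RPMI-1640, were plated in T25 flasks and exposed to 5 μM drug at 37°C for 30 min. They were then irradiated at various radiation doses and incubated 90 min. Drug was washed off with PBS and fresh medium added. Flasks were kept 10–14 days, and colonies were stained with trypan blue and counted.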

The target of test [5] is Nucleophosmin (Homo sapiens) (UniProt P06748). Description: Inhibition of phosphorylated NPM1 recruitment to chromatic in 6 Gy irradiated human A549 cells assessed as increase in solubility of protein pretreated 30 mins and measured after 90 mins of irradiation at 2.5 to 5 uM by Western blot analysis relative to DMSO control in presence of high NP-40 lysis buffer. Format: cell-based.
Nucleophosmin (Homo sapiens), sequence (P06748 whole entry): as the sequence (P06748 whole entry T199N) above, with N199T counted along it

Test [6] deals with Nucleophosmin (Homo sapiens), P06748 [T199N]. The test can be described thus: Inhibition of phosphorylated NPM1 recruitment to chromatic in 6 Gy irradiated human A549 cells assessed as extraction of pT199NPM1 pretreated 30 mins and measured after 90 mins of irradiation at 2.5 uM by Western blot analysis relative to DMSO control in presence of high NP-40 lysis buffer. Type of test: cell-based. In outline:
as §1

The target of test [7] is Nucleophosmin (Homo sapiens) (UniProt P06748). Description: Inhibition of phosphorylated NPM1 recruitment to chromatic in 6 Gy irradiated human A549 cells assessed as increase in solubility of protein pretreated 30 mins and measured after 90 mins of irradiation at 5 uM by Western blot analysis relative to DMSO control in presence of high NP-40 lysis buffer. Format: cell-based.

The test system of test [8] is Nucleophosmin (Homo sapiens), P06748 [T199N]. Description: Inhibition of phosphorylated NPM1 recruitment to chromatic in 6 Gy irradiated human A549 cells assessed as extraction of pT199NPM1 pretreated 30 mins and measured after 90 mins of irradiation at 25 uM by Western blot analysis in presence of high salt lysis buffer. Format: cell-based. In outline: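 A549 cells were dosed with 25 μM drug for 30 min, irradiated, and incubated 90 min. Nuclei were isolated on ice, then extracted in high salt buffer (10 mM HEPES pH 7.2, 420 mM NaCl, 1.5 mM MgCl2, 0.5 mM DTT, 25% glycerol). Extracts were immunoblotted for pT199 NPM1 and total NPM1.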

Test [9] deals with T1, Nucleophosmin. Description: Inhibition of phosphorylated NPM1 recruitment to chromatic in 6 Gy irradiated human A549 cells assessed as increase in protein solubility as extraction of pT199NPM1 pretreated 30 mins and measured after 90 mins of irradiation by Western blot analysis. Format: cell-based. The gist of the method: (§2)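 Drug or DMSO at various concentrations was present on A549 cells for 30 min before, during, and 90 min after 0 or 6 Gy. Nuclear proteins were extracted in 420 mM NaCl high salt buffer and blotted for pT199 NPM1. Buffer-soluble pNPM1 in irradiated cells was quantified relative to non-irradiated cells (±SD, N=3). EC50 was taken from the band intensity plot.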

Test [10] concerns Nucleophosmin (Homo sapiens), P06748 [T199N]. Description: Inhibition of phosphorylated NPM1 recruitment to chromatic in 6 Gy irradiated human A549 cells assessed as extraction of pT199NPM1 pretreated 30 mins and measured after 90 mins of irradiation at 25 uM by Western blot analysis in presence of high RIPA lysis buffer. Format: cell-based.
Test [11] has the same test system. Description: Inhibition of phosphorylated NPM1 recruitment to chromatic in 6 Gy irradiated human IMR90 cells assessed as extraction of pT199NPM1 pretreated 30 mins and measured after 90 mins of irradiation at 25 uM by Western blot analysis relative to DMSO control in presence of high NP-40 lysis buffer. Format: cell-based. Conditions: IMR-90. In outline:
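IMR-90 normal lung fibroblasts, grown in DMEM, received 25 μM drug for 30 min, were irradiated, and were incubated 90 min. Total lysate was prepared with NP-40 lysis buffer and analysed by Western blot for pT199 NPM1.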

Test [12] shares this test system. The test can be described thus: Inhibition of phosphorylated NPM1 recruitment to chromatic in 6 Gy irradiated human A549 cells assessed as extraction of pT199NPM1 pretreated 30 mins and measured after 90 mins of irradiation at 25 uM by Western blot analysis in presence of high NP-40 lysis buffer. Format: cell-based.
The test system is the same in test [13]. The test can be described thus: Inhibition of phosphorylated NPM1 recruitment to chromatic in 6 Gy irradiated human A549 cells assessed as increase in protein solubility as extraction of pT199NPM1 pretreated 30 mins and measured after 90 mins of irradiation at 10 uM by Western blot analysis. Format: cell-based. The gist of the method: as §2

For the compound `COc1ccc(Cn2c(C)c(C=C3C(=O)NC(=S)NC3=O)c3ccccc32)c(OC)c1`, the Ratio in test [1] amounted to 1.22.

Regarding `COc1cc(Cn2c(C)c(C=C3C(=O)NC(=O)NC3=O)c3ccccc32)cc(OC)c1OC`, the Ratio in [1] was determined as 1.16.

On to `Cc1c(C=C2C(=O)NC(=S)NC2=O)c2ccccc2n1Cc1ccccc1C(F)(F)F`, for which, in test [1], the Ratio is 1.54.

On to `COc1cc(Cn2c(C)c(C=C3C(=O)NC(=S)NC3=O)c3ccccc32)cc(OC)c1OC`, for which, in test [1], the Ratio turned out to be 1.97.

For `COC(=O)c1ccc(Cn2c(C)c(C=C3C(=O)NC(=S)NC3=O)c3ccccc32)cc1`, in test [1], the Ratio was found to be 1.74.

As for `COC(=O)c1ccc(Cn2c(C)c(C=C3C(=O)NC(=O)NC3=O)c3ccccc32)cc1`, the Ratio in [1] is 1.48.

On to `Cc1c(C=C2C(=O)NC(=O)NC2=O)c2ccccc2n1Cc1ccccc1`, for which the Ratio in test [1] came out at 1.53.

As to `Cc1c(C=C2C(=O)NC(=S)NC2=O)c2ccccc2n1Cc1ccccc1Br`, the Ratio in [1] turned out to be 1.68.

For orientation: EC50 means the concentration needed to bring the measured effect to its halfway point. `Cc1c(C=C2C(=O)NC(=S)NC2=O)c2ccccc2n1Cc1ccc(Br)cc1`: in test [2], the Ratio was found to be 1.78. The fold change (FC) in [3] is 4. At Nucleophosmin [4], the EC50 was found to be 2.5 µM. Moreover, the result in the test with NCI-H460 was Active.

Consider `Cc1c(C=C2C(=O)NC(=S)NC2=O)c2ccccc2n1Cc1ccccc1`, for which the Ratio in [1] worked out at 1.96.

Turning to `COc1cc(Cn2c(C)c(C=C3C(=O)NC(=S)NC3=O)c3ccccc32)cc(OC)c1`, the Ratio in test [1] was 1.97.

As to `COc1cc(Cn2c(C)c(C=C3C(=O)NC(=O)NC3=O)c3ccccc32)cc(OC)c1`, the result in test [5] was inactive. In addition, in test [1], the Ratio came out at 1.63.

For `Cc1c(C=C2C(=O)NC(=O)NC2=O)c2ccccc2n1Cc1ccc(C#N)cc1`, the result in test [6] was inactive. Besides, the result in test [7] was Active. In addition, the Ratio in test [1] came to 1.58.

As to `Cc1c(C=C2C(=O)NC(=O)NC2=O)c2ccccc2n1Cc1ccccc1C(F)(F)F`, the Ratio in test [1] worked out at 1.16.

For the compound `Cc1c(C=C2C(=O)NC(=O)NC2=O)c2ccccc2n1Cc1ccc(Br)cc1`, in [1], the Ratio stood at 1.23.

With `Cc1c(C=C2C(=O)NC(=O)NC2=O)c2ccccc2n1Cc1ccccc1Br`, in [1], the Ratio was determined as 1.05.

`N#Cc1ccc(Cn2cc(C=C3C(=O)NC(=O)NC3=O)c3ccccc32)cc1`: the result in [8], in [10], in test [12] and in test [13] was Active. Besides, the EC50 at Nucleophosmin [9] was determined as 9.7 µM. Further, in test [11], the outcome was inactive. Also, in test [1], the Ratio worked out at 1.51.

As to `Cc1c(C=C2C(=O)NC(=S)NC2=O)c2ccccc2n1Cc1ccc(C#N)cc1`, the Ratio in test [1] amounted to 1.86.
